# Test results from ChEMBL document CHEMBL3853346, “Synthesis of arylated coumarins by Suzuki-Miyaura cross-coupling. Reactions and anti-HIV activity” (Bioorg Med Chem, 2016).
# Tested on: Human immunodeficiency virus 1
# Assay: Antiviral activity against HIV-1 3B infected in human MT-4 cells assessed as protection against virus induced cytopathic effect after 5 days by MTT assay
# Assay type: functional, cell-based
# Conditions: Human immunodeficiency virus 1, 3B, MT4, 120 h
# How it was run: (§1)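 MT-4 cells, exponentially growing, resuspended at 6 x 10⁵ cells/mL and infected with HIV-1 IIIB or HIV-2 ROD at 100-300 CCID50. Test compounds added as serial 5-fold dilutions in triplicate wells at the start. Untreated infected and mock-infected controls included. Viability read by MTT spectrophotometrically 5 days post-infection. EC50 is the concentration giving 50% protection from virus-induced cytopathic effect.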
row,Structure (SMILES),IC50
1,COc1ccc(-c2cc3oc(=O)cc(C)c3cc2OS(=O)(=O)C(F)(F)F)cc1,> 10.6 µg/mL
2,Cc1cc(C)cc(-c2cc3oc(=O)cc(C)c3cc2OS(=O)(=O)C(F)(F)F)c1,> 33.1 µg/mL
3,CCOc1ccc(-c2cc3oc(=O)cc(C)c3cc2OS(=O)(=O)C(F)(F)F)cc1,> 27.2 µg/mL
4,Cc1cc(=O)oc2cc(-c3ccc(C(C)(C)C)cc3)c(OS(=O)(=O)C(F)(F)F)cc12,> 10.3 µg/mL
5,Cc1cc(=O)oc2cc(-c3ccccc3)c(-c3ccccc3)cc12,> 13.8 µg/mL
6,COc1ccc(-c2cc3oc(=O)cc(C)c3cc2-c2ccc(Cl)cc2)cc1,> 2.06 µg/mL
7,Cc1cccc(-c2cc3oc(=O)cc(C)c3cc2OS(=O)(=O)C(F)(F)F)c1,13.2 µg/mL
8,Cc1cc(=O)oc2cc(-c3ccc(F)cc3)c(OS(=O)(=O)C(F)(F)F)cc12,> 10.6 µg/mL
9,Cc1cc(=O)oc2cc(-c3ccc(Cl)cc3)c(OS(=O)(=O)C(F)(F)F)cc12,> 30.6 µg/mL
10,Cc1cc(=O)oc2cc(-c3ccccc3)c(OS(=O)(=O)C(F)(F)F)cc12,> 12.5 µg/mL

# Tested on: not listed separately
# Assay: Cytotoxicity against human MT4 cells assessed as reduction in cell viability after 5 days by MTT assay
# Assay type: toxicity, cell-based
# Conditions: not given
# How it was run: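 Mock-infected MT-4 cells (6 x 10⁵ cells/mL) were run in parallel with the infected series. Serial 5-fold compound dilutions were tested in triplicate wells, with culture medium in place of virus. Viability was measured by MTT at day 5. CC50 is the concentration that reduces viability of mock-infected cells by 50%.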
row,Structure (SMILES),CC50 at 120 h
1,COc1ccc(-c2cc3oc(=O)cc(C)c3cc2OS(=O)(=O)C(F)(F)F)cc1,≥ 10.6 µg/mL
2,Cc1cc(C)cc(-c2cc3oc(=O)cc(C)c3cc2OS(=O)(=O)C(F)(F)F)c1,33.1 µg/mL
3,CCOc1ccc(-c2cc3oc(=O)cc(C)c3cc2OS(=O)(=O)C(F)(F)F)cc1,≥ 27.2 µg/mL
4,Cc1cc(=O)oc2cc(-c3ccc(C(C)(C)C)cc3)c(OS(=O)(=O)C(F)(F)F)cc12,10.3 µg/mL
5,Cc1cc(=O)oc2cc(-c3ccccc3)c(-c3ccccc3)cc12,13.8 µg/mL
6,COc1ccc(-c2cc3oc(=O)cc(C)c3cc2-c2ccc(Cl)cc2)cc1,2.06 µg/mL
7,Cc1cccc(-c2cc3oc(=O)cc(C)c3cc2OS(=O)(=O)C(F)(F)F)c1,61.3 µg/mL
8,Cc1cc(=O)oc2cc(-c3ccc(F)cc3)c(OS(=O)(=O)C(F)(F)F)cc12,10.6 µg/mL
9,Cc1cc(=O)oc2cc(-c3ccc(Cl)cc3)c(OS(=O)(=O)C(F)(F)F)cc12,35.6 µg/mL
10,Cc1cc(=O)oc2cc(-c3ccccc3)c(OS(=O)(=O)C(F)(F)F)cc12,12.6 µg/mL
11,Cc1ccnc2c1NC(=O)c1cccnc1N2C1CC1 [NEVIRAPINE],> 4 µg/mL
12,Cc1cn([C@H]2C[C@H](N=[N+]=[N-])[C@@H](CO)O2)c(=O)[nH]c1=O [ZIDOVUDINE],> 25 µg/mL

# Tested on: not listed separately
# Assay: Antiviral activity against HIV-2 ROD infected in human MT-4 cells assessed as protection against virus induced cytopathic effect after 5 days by MTT assay
# Assay type: functional, cell-based, Human immunodeficiency virus type 2 (ISOLATE ROD)
# Conditions: Human immunodeficiency virus 2, MT4, 120 h
# How it was run: as §1
row,Structure (SMILES),IC50
1,COc1ccc(-c2cc3oc(=O)cc(C)c3cc2OS(=O)(=O)C(F)(F)F)cc1,> 10.6 µg/mL
2,Cc1cc(C)cc(-c2cc3oc(=O)cc(C)c3cc2OS(=O)(=O)C(F)(F)F)c1,> 33.1 µg/mL
3,CCOc1ccc(-c2cc3oc(=O)cc(C)c3cc2OS(=O)(=O)C(F)(F)F)cc1,> 27.2 µg/mL
4,Cc1cc(=O)oc2cc(-c3ccc(C(C)(C)C)cc3)c(OS(=O)(=O)C(F)(F)F)cc12,> 10.3 µg/mL
5,Cc1cc(=O)oc2cc(-c3ccccc3)c(-c3ccccc3)cc12,> 13.8 µg/mL
6,COc1ccc(-c2cc3oc(=O)cc(C)c3cc2-c2ccc(Cl)cc2)cc1,> 2.06 µg/mL
7,Cc1cccc(-c2cc3oc(=O)cc(C)c3cc2OS(=O)(=O)C(F)(F)F)c1,> 61.3 µg/mL
8,Cc1cc(=O)oc2cc(-c3ccc(F)cc3)c(OS(=O)(=O)C(F)(F)F)cc12,> 10.6 µg/mL
9,Cc1cc(=O)oc2cc(-c3ccc(Cl)cc3)c(OS(=O)(=O)C(F)(F)F)cc12,> 35.6 µg/mL
10,Cc1cc(=O)oc2cc(-c3ccccc3)c(OS(=O)(=O)C(F)(F)F)cc12,> 12.5 µg/mL
11,Cc1ccnc2c1NC(=O)c1cccnc1N2C1CC1 [NEVIRAPINE],> 4 µg/mL
12,Cc1cn([C@H]2C[C@H](N=[N+]=[N-])[C@@H](CO)O2)c(=O)[nH]c1=O [ZIDOVUDINE],0.00094 µg/mL

# Tested on: not listed separately
# Assay: Selectivity index, ratio of CC50 for human MT-4 cells to IC50 for HIV-2 ROD infected in human MT-4 cells
# Assay type: functional, MT4
# Conditions: not given
# How it was run: (§2)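 Selectivity index is CC50 in mock-infected MT-4 cells divided by IC50 against HIV-1 IIIB or HIV-2 ROD. Both values come from parallel 5-day MTT assays in the same plates.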
row,Structure (SMILES),Ratio CC50/IC50
1,COc1ccc(-c2cc3oc(=O)cc(C)c3cc2OS(=O)(=O)C(F)(F)F)cc1,<1
2,Cc1cc(C)cc(-c2cc3oc(=O)cc(C)c3cc2OS(=O)(=O)C(F)(F)F)c1,<1
3,CCOc1ccc(-c2cc3oc(=O)cc(C)c3cc2OS(=O)(=O)C(F)(F)F)cc1,<1
4,Cc1cc(=O)oc2cc(-c3ccc(C(C)(C)C)cc3)c(OS(=O)(=O)C(F)(F)F)cc12,<1
5,Cc1cc(=O)oc2cc(-c3ccccc3)c(-c3ccccc3)cc12,<1
6,COc1ccc(-c2cc3oc(=O)cc(C)c3cc2-c2ccc(Cl)cc2)cc1,<1
7,Cc1cccc(-c2cc3oc(=O)cc(C)c3cc2OS(=O)(=O)C(F)(F)F)c1,<1
8,Cc1cc(=O)oc2cc(-c3ccc(F)cc3)c(OS(=O)(=O)C(F)(F)F)cc12,<1
9,Cc1cc(=O)oc2cc(-c3ccc(Cl)cc3)c(OS(=O)(=O)C(F)(F)F)cc12,<1
10,Cc1cc(=O)oc2cc(-c3ccccc3)c(OS(=O)(=O)C(F)(F)F)cc12,<1
11,Cc1ccnc2c1NC(=O)c1cccnc1N2C1CC1 [NEVIRAPINE],<1
12,Cc1cn([C@H]2C[C@H](N=[N+]=[N-])[C@@H](CO)O2)c(=O)[nH]c1=O [ZIDOVUDINE],>26596

# Tested on: not listed separately
# Assay: Selectivity index, ratio of CC50 for human MT-4 cells to IC50 for HIV-1 3B infected in human MT-4 cells
# Assay type: functional, MT4
# Conditions: not given
# How it was run: as §2
row,Structure (SMILES),Ratio CC50/IC50
1,COc1ccc(-c2cc3oc(=O)cc(C)c3cc2OS(=O)(=O)C(F)(F)F)cc1,<1
2,Cc1cc(C)cc(-c2cc3oc(=O)cc(C)c3cc2OS(=O)(=O)C(F)(F)F)c1,<1
3,CCOc1ccc(-c2cc3oc(=O)cc(C)c3cc2OS(=O)(=O)C(F)(F)F)cc1,< 1
4,Cc1cc(=O)oc2cc(-c3ccc(C(C)(C)C)cc3)c(OS(=O)(=O)C(F)(F)F)cc12,<1
5,Cc1cc(=O)oc2cc(-c3ccccc3)c(-c3ccccc3)cc12,<1
6,COc1ccc(-c2cc3oc(=O)cc(C)c3cc2-c2ccc(Cl)cc2)cc1,<1
7,Cc1cccc(-c2cc3oc(=O)cc(C)c3cc2OS(=O)(=O)C(F)(F)F)c1,5
8,Cc1cc(=O)oc2cc(-c3ccc(F)cc3)c(OS(=O)(=O)C(F)(F)F)cc12,<1
9,Cc1cc(=O)oc2cc(-c3ccc(Cl)cc3)c(OS(=O)(=O)C(F)(F)F)cc12,<1
10,Cc1cc(=O)oc2cc(-c3ccccc3)c(OS(=O)(=O)C(F)(F)F)cc12,<1
11,Cc1ccnc2c1NC(=O)c1cccnc1N2C1CC1 [NEVIRAPINE],>80
12,Cc1cn([C@H]2C[C@H](N=[N+]=[N-])[C@@H](CO)O2)c(=O)[nH]c1=O [ZIDOVUDINE],>11363
